Results published in ChEMBL document CHEMBL1154651, “Lead optimization of COX-2 inhibitor nimesulide analogs to overcome aromatase inhibitor resistance in breast cancer cells” (Bioorg Med Chem Lett, 2009).

Assay: Cytotoxicity against human LTEDaro cells after 72 hrs by MTT assay
Type: functional, cell-based
Summary of the method: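 LTEDaro cells (long-term estrogen-deprived MCF-7aro) seeded in custom medium for 24 h, then exposed to a range of concentrations in DMSO (final ≤0.1%) for 72 h, with vehicle-matched DMSO controls. Medium then replaced with 0.5 mg/ml MTT for 2 h at 37°C in CO2 incubator; formazan dissolved in DMSO and read at 570 nm; triplicates.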

SMILES | IC50 [µM]
Cc1ccc(C)c(COc2cc(NC(=O)Cc3cccnc3)ccc2N(C)S(C)(=O)=O)c1 | 1.69
CCCCCCOc1cc(NC(=O)C2CCCCC2)ccc1N(C)S(C)(=O)=O | 6.98
Cc1cccc(COc2cc(NC(=O)Cc3cccnc3)ccc2N(C)S(C)(=O)=O)c1 | 93.6
Cc1ccc(C)c(COc2cc(NC(=O)c3ccccc3)ccc2N(C)S(C)(=O)=O)c1 | 4.68
Cc1cccc(C)c1COc1cc(NC(=O)Cc2cccnc2)ccc1N(C)S(C)(=O)=O | 22.5
CN(c1ccc(NC(=O)Cc2ccncc2)cc1OCc1cc(Cl)ccc1Cl)S(C)(=O)=O | 7.64
Cc1cccc(C)c1COc1cc(NC(=O)Cc2ccncc2)ccc1N(C)S(C)(=O)=O | 19.9
CS(=O)(=O)Nc1ccc([N+](=O)[O-])cc1Oc1ccccc1 [NIMESULIDE] | 173
CN(c1ccc(NC(=O)Cc2cccnc2)cc1OCc1cc(Cl)ccc1Cl)S(C)(=O)=O | 14.1
CC(C)c1ccc(COc2cc(NC(=O)Cc3ccncc3)ccc2N(C)S(C)(=O)=O)cc1 | 11.5
CCCCCCOc1cc(NC(=O)c2ccccc2)ccc1N(C)S(C)(=O)=O | 12
Cc1cccc(C)c1COc1cc(NC(=O)c2ccccc2)ccc1N(C)S(C)(=O)=O | 16.2
Cc1ccccc1COc1cc(NC(=O)c2ccccc2)ccc1N(C)S(C)(=O)=O | 176
Cc1ccccc1COc1cc(NC(=O)Cc2ccncc2)ccc1N(C)S(C)(=O)=O | 11.8
CCCCCCOc1cc(NC(=O)Cc2ccccn2)ccc1N(C)S(C)(=O)=O | 7.68
CC(C)c1ccc(COc2cc(NC(=O)c3ccccc3)ccc2N(C)S(C)(=O)=O)cc1 | 7.93
Cc1ccccc1COc1cc(NC(=O)Cc2cccnc2)ccc1N(C)S(C)(=O)=O | 71.5
Cc1cc(C)c(COc2cc(NC(=O)Cc3ccccn3)ccc2N(C)S(C)(=O)=O)c(C)c1 | 51.3
Cc1ccccc1COc1cc(NC(=O)Cc2ccccn2)ccc1N(C)S(C)(=O)=O | 93.9
Cc1ccccc1COc1cc(NC(=O)C2CCCCC2)ccc1N(C)S(C)(=O)=O | 28.5

SMILES | IC50 [µM]
Cc1cccc(COc2cc(NC(=O)c3ccccc3)ccc2N(C)S(C)(=O)=O)c1 | 16.1
CN(c1ccc(NC(=O)Cc2ccccn2)cc1OCc1cc(Cl)ccc1Cl)S(C)(=O)=O | 23.6
CC(C)c1ccc(COc2cc(NC(=O)Cc3cccnc3)ccc2N(C)S(C)(=O)=O)cc1 | 8.26
CC(C)c1ccc(COc2cc(NC(=O)Cc3ccccn3)ccc2N(C)S(C)(=O)=O)cc1 | 11.4
CCCCCCOc1cc(NC(=O)Cc2ccncc2)ccc1N(C)S(C)(=O)=O | 9.56
CN(c1ccc(NC(=O)c2ccccc2)cc1OCc1cc(Cl)ccc1Cl)S(C)(=O)=O | 2.15
Cc1cc(C)c(COc2cc(NC(=O)Cc3cccnc3)ccc2N(C)S(C)(=O)=O)c(C)c1 | 10.4
Cc1cc(C)c(COc2cc(NC(=O)c3ccccc3)ccc2N(C)S(C)(=O)=O)c(C)c1 | 10.3
Cc1cccc(C)c1COc1cc(NC(=O)Cc2ccccn2)ccc1N(C)S(C)(=O)=O | 41.4
Cc1cccc(COc2cc(NC(=O)C3CCCCC3)ccc2N(C)S(C)(=O)=O)c1 | 44.2
Cc1cc(C)c(COc2cc(NC(=O)C3CCCCC3)ccc2N(C)S(C)(=O)=O)c(C)c1 | 18.5
Cc1ccc(C)c(COc2cc(NC(=O)Cc3ccccn3)ccc2N(C)S(C)(=O)=O)c1 | 174
CN(c1ccc(NC(=O)C2CCCCC2)cc1OCc1cc(Cl)ccc1Cl)S(C)(=O)=O | 1
Cc1ccc(C)c(COc2cc(NC(=O)Cc3ccncc3)ccc2N(C)S(C)(=O)=O)c1 | 2.37
Cc1cccc(COc2cc(NC(=O)Cc3ccncc3)ccc2N(C)S(C)(=O)=O)c1 | 16.1
Cc1cc(C)c(COc2cc(NC(=O)Cc3ccncc3)ccc2N(C)S(C)(=O)=O)c(C)c1 | 13.2
CCCCCCOc1cc(NC(=O)Cc2cccnc2)ccc1N(C)S(C)(=O)=O | 12.1
Cc1cccc(COc2cc(NC(=O)Cc3ccccn3)ccc2N(C)S(C)(=O)=O)c1 | 14.9
Cc1cccc(C)c1COc1cc(NC(=O)C2CCCCC2)ccc1N(C)S(C)(=O)=O | 39.4
CC(C)c1ccc(COc2cc(NC(=O)C3CCCCC3)ccc2N(C)S(C)(=O)=O)cc1 | 16.1
